The values that follow come from ChEMBL document CHEMBL4052623, “Synthesis and antiproteasomal activity of novel O-benzyl salicylamide-based inhibitors built from leucine and phenylalanine” (Eur J Med Chem, 2017).

The target in assay [1] is Proteasome Macropain subunit (Homo sapiens) (UniProt P49721). Nature of the assay: Inhibition of trypsin like activity of 26S proteasome beta 2 subunit in human U266 cells assessed as residual activity using […] as substrate at 10 uM preincubated for 1 hr followed by substrate addition and measured after 4 hrs by fluorescence assay relative to control. The class given is cell-based.

In another assay the test system is CCRF-CEM. As to the kind of experiment: Antiproliferative activity against human CEM cells after 72 hrs by calcein AM staining based fluorescence assay. The class given is functional. Summed up: (§1)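 Cells treated with three-fold compound dilutions in triplicate for 72 h. Calcein AM added afterwards and live-cell fluorescence read at 485/538 nm (ex/em). GI50, the concentration lethal to 50% of tumour cells, calculated from dose-response curves.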

Another assay relates to U-266. Nature of the assay: Antiproliferative activity against human U266 cells after 72 hrs by calcein AM staining based fluorescence assay. Format: functional. The following applies: U-266, 72 h. Summed up: as §1
For assay [2], the species on record is Homo sapiens. Nature of the assay: Inhibition of proteasome in human U2OS cells stably expressing GFP fused to short degron assessed as increase in GFP accumulation pre-incubated for 1 hr and measured after 9 hrs by live-cell imaging microscopy. The class given is cell-based.
Assay [3] has as its target T1, Proteasome Macropain subunit MB1 (Homo sapiens, UniProt P28074).
T1 sequence (P28074 whole entry): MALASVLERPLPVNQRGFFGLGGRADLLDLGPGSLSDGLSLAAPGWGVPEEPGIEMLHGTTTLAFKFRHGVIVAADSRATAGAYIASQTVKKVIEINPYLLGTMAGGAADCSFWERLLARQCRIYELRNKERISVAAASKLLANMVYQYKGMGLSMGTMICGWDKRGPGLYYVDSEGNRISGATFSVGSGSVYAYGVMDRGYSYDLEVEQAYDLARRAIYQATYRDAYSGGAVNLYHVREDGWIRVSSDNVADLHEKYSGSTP
Nature of the assay: Inhibition of chymotrypsin-like activity of 26S proteasome beta 5 subunit in human U266 cells using Suc-LLVY-aminoluciferin as substrate after 1 hr by Proteosome-Glo luminescence assay. The class given is cell-based. Summed up:
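U266 multiple myeloma cells plated at 20,000 cells/well and exposed to varying compound concentrations for 1 h at 37 °C, in duplicate. 26S proteasome activity measured immediately as luciferase-coupled hydrolysis of the β5 substrate Suc-LLVY-aminoluciferin (Proteasome-Glo), read by luminescence. Activity normalised to untreated cells; IC50 derived from dose-response curves.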

The subject of the next assay is K562. Nature of the assay: Antiproliferative activity against human K562 cells after 72 hrs by calcein AM staining based fluorescence assay. The class given is functional. The following applies: K562, 72 h. Summed up:
as §1

The target of assay [4] is T2, Proteasome component C5 (Homo sapiens) (UniProt P20618).
T2 sequence (whole entry): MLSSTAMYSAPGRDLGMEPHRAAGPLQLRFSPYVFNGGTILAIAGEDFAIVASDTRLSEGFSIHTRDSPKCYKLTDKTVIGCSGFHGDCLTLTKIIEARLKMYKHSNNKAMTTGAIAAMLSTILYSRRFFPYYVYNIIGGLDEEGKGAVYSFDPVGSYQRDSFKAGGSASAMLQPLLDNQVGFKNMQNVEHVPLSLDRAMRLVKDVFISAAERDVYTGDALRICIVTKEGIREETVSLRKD
As to the kind of experiment: Inhibition of caspase like activity of 26S proteasome beta 1 subunit in human U266 cells assessed as residual activity using […] as substrate at 10 uM preincubated for 1 hr followed by substrate addition and measured after 4 hrs by fluorescence assay relative to control. The class given is cell-based.

For assay [5], the target named is T3, Proteasome Macropain subunit MB1 (Homo sapiens) (UniProt P28074).
T3 sequence (whole entry): T1 sequence (P28074 whole entry)
As to the kind of experiment: Inhibition of chymotrypsin like activity of 26S proteasome beta 5 subunit in human U266 cells assessed as residual activity using N-Suc-LLVY-AMC as substrate at 10 uM preincubated for 1 hr followed by substrate addition and measured after 4 hrs by fluorescence assay relative to control. The class given is cell-based.

The species named for assay [6] is Homo sapiens. As to the kind of experiment: Inhibition of proteasome in human U266 cells assessed as increase in accumulation of polyubiquitinated proteins by Western blot analysis. To be noted: TDE = time-dependent effect. The class given is cell-based. Summed up: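 Treated U266 cells harvested in Laemmli sample buffer. Proteins separated by SDS-PAGE and electroblotted to nitrocellulose. Membranes blocked, probed overnight with specific primary antibodies, then detected with peroxidase-conjugated secondary antibodies.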
On the technique in general: In western blotting, separated proteins are transferred to a membrane and probed.

As usually defined, the GI50 is the concentration that inhibits growth by half. One may read the IC50 as the concentration that inhibits the measured activity by half. Low values mean greater potency in that assay, high ones weaker potency in that assay.

Chain of Proteasome Macropain subunit (Homo sapiens) (P49721 whole entry): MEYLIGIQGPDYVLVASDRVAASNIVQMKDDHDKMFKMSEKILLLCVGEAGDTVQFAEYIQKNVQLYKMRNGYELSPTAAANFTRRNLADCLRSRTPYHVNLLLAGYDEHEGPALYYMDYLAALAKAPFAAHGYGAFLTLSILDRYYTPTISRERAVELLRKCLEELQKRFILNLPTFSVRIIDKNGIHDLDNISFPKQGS

Regarding `CC(C)C[C@@H](C=O)NC(=O)[C@H](Cc1ccccc1)NC(=O)[C@H](CC(C)C)NC(=O)c1cc(Cl)ccc1OCc1ccccc1`, the results for the Activity in assay [1], in [4] and in assay [5] were 42.5%, 40.2% and 10.6%, respectively. Besides, the GI50 is 430 nM with CCRF-CEM, 170 nM in the assay with U-266 and 1040 nM in the assay with K562. Moreover, in the assay listed under Homo sapiens [2], the inhibition result was “Dose-dependent effect”. The compound further displayed an IC50 in assay [3] of 67 nM.
`CC(C)C[C@@H](C=O)NC(=O)[C@H](Cc1ccccc1)NC(=O)[C@H](CC(C)C)NC(=O)c1cc(Cl)ccc1O`: the Activity in assay [1] stood at 72.6%; in assay [4] it was 28.9%; in [5] it was 27.9%. Moreover, the GI50 is 780 nM with CCRF-CEM, 670 nM with U-266 and 2100 nM in the assay on K562. In the assay listed under Homo sapiens [2], the inhibition entry was “Dose-dependent effect”. This compound also registered an IC50 in [3] of 237 nM.
Turning to `CC(C)CC(C=O)NC(=O)[C@H](Cc1ccccc1)NC(=O)c1cc(Cl)ccc1OCc1ccccc1` (stereo not given in full), the Activity in assay [1] is 92%; in assay [4], 39.9%; in assay [5], 95%. Besides, the GI50 with CCRF-CEM is 15100 nM; in the assay on U-266, 17700 nM; in the assay with K562, 17300 nM. Besides, the 50% inhibitory concentration (IC50) in assay [3] is greater than 1000 nM.
With `CC(C)C[C@H](NC(=O)[C@H](Cc1ccccc1)NC(=O)c1cnccn1)B(O)O` [BORTEZOMIB], the Activity in assay [1] was found to be 86.1%; in assay [4], 0%; in assay [5] it was 1.5%. Also, the GI50 with CCRF-CEM was 1 nM; with U-266 it was 1 nM; with K562 it was 7 nM. In addition, the inhibition result in the assay filed under Homo sapiens [6] was “Tde”.
In the case of `CC(C)C[C@@H](C=O)NC(=O)c1cc(Cl)ccc1OCc1ccccc1`, the Activity in assay [1] stood at 57.5%; in assay [4], 68.2%; in assay [5], 68.8%. For the same compound, the values for the GI50 with CCRF-CEM, in the assay with U-266 and in the assay on K562 were 24300 nM, 55800 nM and 23600 nM, respectively. In assay [3], this compound returned a 50% inhibitory concentration (IC50) greater than 1000 nM.
Regarding `CC(C)CC(C=O)NC(=O)[C@H](CC(C)C)NC(=O)c1cc(Cl)ccc1OCc1ccccc1` (stereo not given in full), the Activity was 88.1% in assay [1], 35.3% in [4] and 84.3% in [5]. Also, the concentration for 50% growth inhibition (GI50) was 16300 nM in the assay on CCRF-CEM, 37000 nM in the assay on U-266 and 21000 nM in the assay on K562. Besides, the IC50 in [3] was greater than 1000 nM.
Consider `CC(C)CC(C=O)NC(=O)[C@H](CC(C)C)NC(=O)[C@H](CC(C)C)NC(=O)c1cc(Cl)ccc1OCc1ccccc1` (stereo not given in full), for which the Activity was determined as 64.2% in assay [1], 39.2% in assay [4] and 10.4% in [5]. Also, the GI50 with CCRF-CEM was 490 nM; with U-266, 290 nM; in the assay with K562, 610 nM. In the assay listed under Homo sapiens [2], the inhibition result is “Dose-dependent effect”. For the same compound, the IC50 in assay [3] was 99 nM.
Take `CC(C)C[C@H](NC(=O)c1cc(Cl)ccc1OCc1ccccc1)C(=O)N[C@H](C=O)Cc1ccccc1`: the Activity in [1] worked out at 85.9%; in assay [4], 67.8%; in [5], 85.2%. Also, the GI50 in the assay with CCRF-CEM was 11000 nM; with U-266, 14800 nM; in the assay on K562, 16300 nM. In assay [3], this compound returned a 50% inhibitory concentration (IC50) greater than 1000 nM.
On to `CC(C)C[C@H](NC(=O)c1cc(Cl)ccc1OCc1ccccc1)C(=O)N[C@@H](Cc1ccccc1)C(=O)NC(C=O)Cc1ccccc1` (stereo not given in full), for which the Activity in assay [1] was 62.3%; in assay [4], greater than 100%; in [5] it was 29.1%. Also, the concentration for 50% growth inhibition (GI50) in the assay with CCRF-CEM was 400 nM; in the assay with U-266, 460 nM; in the assay on K562, 1280 nM. For the same compound, in the assay filed under Homo sapiens [2], the inhibition entry was “Dose-dependent effect”. The same compound yielded an IC50 in assay [3] of 168 nM.
Consider `O=C[C@H](Cc1ccccc1)NC(=O)c1cc(Cl)ccc1OCc1ccccc1`, for which the Activity in assay [1] worked out at 70.2%; in [4] it was 53%; in assay [5], 70.8%. For the same compound, the figures for the GI50 in the assay on CCRF-CEM, with U-266 and in the assay with K562 were 17700 nM, 63800 nM and 33300 nM, respectively. The IC50 in [3] was greater than 1000 nM.
As for `CC(C)C[C@H](NC(=O)c1cc(Cl)ccc1OCc1ccccc1)C(=O)N[C@@H](Cc1ccccc1)C(=O)N[C@@H](C=O)CC(C)C`, the values for the Activity in [1], in [4] and in assay [5] were greater than 100%, 19.7% and 20.7%, respectively. Further, the 50% growth inhibitory concentration (GI50) in the assay with CCRF-CEM was 400 nM; in the assay with U-266, 210 nM; in the assay with K562 it was 730 nM. The compound also displayed an IC50 in assay [3] of 75 nM.
Consider `CC(C)C[C@H](NC(=O)c1cc(Cl)ccc1OCc1ccccc1)C(=O)N[C@@H](Cc1ccccc1)C(=O)N[C@H](C=O)Cc1ccccc1`, for which the Activity in assay [1] is 47.2%; in assay [4] it was greater than 100%; in [5], 25.8%. Also, the values for the concentration for 50% growth inhibition (GI50) in the assay with CCRF-CEM, with U-266 and in the assay on K562 were 440 nM, 400 nM and 1450 nM, respectively. The inhibition entry in the assay listed under Homo sapiens [2] is “Dose-dependent effect”. In assay [3], this compound yielded an IC50 of 110 nM.
For `CC(C)C[C@H](NC(=O)c1cc(Cl)ccc1OCc1ccccc1)C(=O)N[C@@H](CC(C)C)C(=O)NC(C=O)Cc1ccccc1` (stereo not given in full), the Activity in assay [1] is 48.4%; in [4] it was 66.2%; in assay [5] it was 27.9%. Besides, the GI50 was 790 nM in the assay on CCRF-CEM, 540 nM in the assay on U-266 and 1050 nM in the assay on K562. Besides, the inhibition entry in the assay filed under Homo sapiens [2] was “Dose-dependent effect”. This compound gave an IC50 in assay [3] of 197 nM.
Regarding `CC(C)C[C@H](NC(=O)c1cc(Cl)ccc1O)C(=O)N[C@@H](Cc1ccccc1)C(=O)N[C@H](C=O)Cc1ccccc1`, the Activity worked out at 84.2% in assay [1], 73.5% in [4] and 71.7% in assay [5]. The values for the concentration for 50% growth inhibition (GI50) in the assay on CCRF-CEM, with U-266 and in the assay on K562 were 2300 nM, 2230 nM and 6900 nM, respectively. For the same compound, the inhibition result in the assay filed under Homo sapiens [2] was “Dose-dependent effect”. In [3], the IC50 worked out at 740 nM.
